Experimental data as given in ChEMBL document CHEMBL4480408 (J Med Chem, 2019).

Assays:
[1] = target: GHB high-affinity binding site (rat)
[2] = target: GABA-A receptor; anion channel; assay: Displacement of [3H]muscimol from orthosteric binding site of GABA(A) receptor in Sprague-Dawley rat cortical synaptic membranes by liquid scintillation counting
[3] = target: T1, GABA-A receptor; alpha-1/beta-2/gamma-2 (Homo sapiens, UniProt P14867+P18507+P47870); format: cell-based
T1 sequence (P14867 whole entry): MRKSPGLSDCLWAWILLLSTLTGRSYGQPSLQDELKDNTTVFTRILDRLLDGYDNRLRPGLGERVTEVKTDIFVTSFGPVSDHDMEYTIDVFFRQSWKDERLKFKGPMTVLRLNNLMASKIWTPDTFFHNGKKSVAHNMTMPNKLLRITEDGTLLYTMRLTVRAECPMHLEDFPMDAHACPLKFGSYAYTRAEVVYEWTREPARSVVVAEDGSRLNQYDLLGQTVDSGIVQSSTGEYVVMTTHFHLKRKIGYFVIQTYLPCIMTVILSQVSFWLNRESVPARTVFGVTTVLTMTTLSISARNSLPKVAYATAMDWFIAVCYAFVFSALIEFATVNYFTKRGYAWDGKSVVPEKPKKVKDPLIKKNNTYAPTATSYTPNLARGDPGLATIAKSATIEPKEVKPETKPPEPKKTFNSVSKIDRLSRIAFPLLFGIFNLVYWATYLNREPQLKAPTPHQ
T1 sequence (P47870 whole entry): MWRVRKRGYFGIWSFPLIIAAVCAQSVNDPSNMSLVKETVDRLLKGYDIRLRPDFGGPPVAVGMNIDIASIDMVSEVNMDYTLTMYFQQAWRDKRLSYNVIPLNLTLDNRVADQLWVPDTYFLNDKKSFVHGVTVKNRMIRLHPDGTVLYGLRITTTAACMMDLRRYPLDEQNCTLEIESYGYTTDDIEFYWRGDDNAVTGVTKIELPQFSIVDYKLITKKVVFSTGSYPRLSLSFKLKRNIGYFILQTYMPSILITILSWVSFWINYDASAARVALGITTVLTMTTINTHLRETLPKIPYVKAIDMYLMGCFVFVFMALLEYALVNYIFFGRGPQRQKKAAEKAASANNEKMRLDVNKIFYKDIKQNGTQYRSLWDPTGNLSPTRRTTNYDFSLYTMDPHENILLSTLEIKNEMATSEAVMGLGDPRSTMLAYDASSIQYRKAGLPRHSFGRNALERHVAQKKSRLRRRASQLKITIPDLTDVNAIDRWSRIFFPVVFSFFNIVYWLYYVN
T1 sequence (P18507 whole entry): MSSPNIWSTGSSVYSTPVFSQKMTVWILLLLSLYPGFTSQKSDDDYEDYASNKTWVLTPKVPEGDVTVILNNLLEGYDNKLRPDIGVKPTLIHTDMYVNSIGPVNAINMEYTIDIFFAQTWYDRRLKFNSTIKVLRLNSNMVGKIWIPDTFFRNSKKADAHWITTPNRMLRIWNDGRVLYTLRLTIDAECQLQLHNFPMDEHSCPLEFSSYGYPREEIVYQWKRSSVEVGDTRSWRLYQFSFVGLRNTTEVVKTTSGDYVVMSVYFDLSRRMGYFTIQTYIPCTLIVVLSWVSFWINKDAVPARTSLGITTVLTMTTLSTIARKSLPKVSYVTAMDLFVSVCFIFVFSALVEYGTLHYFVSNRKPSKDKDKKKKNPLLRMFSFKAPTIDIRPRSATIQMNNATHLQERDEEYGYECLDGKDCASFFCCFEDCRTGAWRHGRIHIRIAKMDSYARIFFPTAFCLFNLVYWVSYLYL

[4] = Chemical stability of the compound; format: physicochemical
[5] = Metabolic stability in mouse plasma assessed as compound remaining at 10 uM preincubated for 5 mins followed by NADPH addition and measured at 60 mins by UHPLC-MS/MS analysis; format: ADME, cell-free; conditions: read-out: Stability
Outline: (§1)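 Parent loss and parent-drug formation quantified by UHPLC-MS/MS. Percent remaining = internal-standard-corrected peak area at each time ÷ peak area at 0 min × 100. The 0-min peak area was compared with freshly prepared compound in neat buffer and MeCN. A dash at 0 min means the compound degraded during sample preparation and pre-incubation. Mean of three biological replicates.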

[6] = Metabolic stability in mouse plasma assessed as compound remaining at 10 uM preincubated for 5 mins followed by NADPH addition and measured at 120 mins by UHPLC-MS/MS analysis; format: ADME, cell-free; conditions: read-out: Stability
Outline: as §1

[7] = Metabolic stability in mouse liver microsomes assessed as compound remaining at 20 uM preincubated for 5 mins followed by NADPH addition and measured at 30 mins by UHPLC-MS/MS analysis; format: ADME, Microsome; conditions: read-out: Stability
Outline: as §1

[8] = Plasma concentration in C57BL/6JRj mouse at 10 mg/kg, ip after 30 mins by LC-MS analysis; format: ADME, organism-based
Outline: (§2)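 Mice dosed i.p. at 10 mg/kg. Compound concentrations measured in brain (ng/g) and plasma (ng/mL). Brain-to-plasma distribution ratio taken from these two concentrations.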

[9] = Metabolic stability in mouse plasma assessed as compound remaining at 10 uM preincubated for 5 mins followed by NADPH addition and measured at 0 min by UHPLC-MS/MS analysis; format: ADME, cell-free; conditions: read-out: Stability
Outline: as §1

[10] = Metabolic stability in mouse liver microsomes assessed as compound remaining at 20 uM preincubated for 5 mins followed by NADPH addition and measured at 0 min by UHPLC-MS/MS analysis; format: ADME, Microsome; conditions: read-out: Stability
Outline: as §1

[11] = Metabolic stability in mouse liver microsomes assessed as compound remaining at 20 uM preincubated for 5 mins followed by NADPH addition and measured at 60 mins by UHPLC-MS/MS analysis; format: ADME, Microsome; conditions: read-out: Stability
Outline: as §1

[12] = Ratio of drug uptake in C57BL/6JRj mouse brain to plasma at 10 mg/kg, ip after 30 mins by LC-MS analysis; format: ADME, organism-based; conditions: read-out: BPR
Outline: as §2

[13] = Drug uptake in C57BL/6JRj mouse brain at 10 mg/kg, ip after 30 mins by LC-MS analysis; format: ADME, organism-based; conditions: read-out: Drug uptake
Outline: as §2

[14] = Dissociation constant, pKa of the compound; format: physicochemical
[15] = Agonist activity at GABA(B) receptor (unknown origin); set-up: species or system Homo sapiens

Row | Compound | Ki [1] [µM] | Ki [2] [µM] | further results
1 | On1cc(C2CCNCC2)c(-c2cccc(-c3ccccc3)c2)n1 | > 100 | 0.03 | –
2 | O=C(O)CCC(O)c1ccc(OCc2ccccc2)cc1 (stereo unspecified) | 0.12 | > 100 | –
3 | N=c1ccc(-c2ccc(Cl)cc2)nn1CCCC(=O)O | 11 | 0.61 | pKi [1]: 4.99; pKi [2]: 6.23
4 | N=c1ccc(-c2ccccc2)nn1CCCC(=O)O | 100 | 0.81 | –
5 | N=c1ccc(-c2ccc(OCc3ccccc3)cc2)nn1CCCC(=O)O | 3.1 | 0.016 | –
6 | N=c1ccc(-c2ccc(O)cc2)nn1CCCC(=O)O | 15 | 0.22 | IC50 [3]: 11 µM
7 | COc1cccc(-c2ccc3nc(CC(=O)O)cn3n2)c1 | 0.44 | > 100 | –
8 | COc1ccc(C2=NN3CC(CC(=O)O)N=C3C=C2)cc1 (stereo unspecified) | 45 | > 100 | –
9 | CC(C)(C)C(=O)OCOC(=O)Cc1cn2nc(-c3ccc(Cl)cc3)ccc2n1 | – | – | Stability [4]: Unstable
10 | CC(C)(C)OC(=O)Cc1cn2nc(-c3ccc(Cl)cc3)ccc2n1 | – | – | remaining at 1 h, 10 µM [5]: 51%; remaining at 2 h, 10 µM [6]: 36%; remaining at 0.5 h, 20 µM [7]: 90%; concentration at 0.5 h [8]: 212 ng/mL; remaining at 0 h, 10 µM [9]: 100%; remaining at 0 h, 20 µM [10]: 100%; remaining at 1 h, 20 µM [11]: 98%; Kp at 0.5 h [12]: 3.68; concentration at 0.5 h [13]: 798 ng/g
11 | CCOC(=O)Cc1cn2nc(-c3ccc(Cl)cc3)ccc2n1 | – | – | Stability [4]: Unstable
12 | O=C(O)Cc1cn2nc(-c3ccc(Cl)cc3)ccc2n1 | 0.22 | > 100 | remaining at 1 h, 10 µM [5]: 97%; remaining at 2 h, 10 µM [6]: 99%; remaining at 0.5 h, 20 µM [7]: 105%; concentration at 0.5 h [8]: 7600 ng/mL; remaining at 0 h, 10 µM [9]: 100%; remaining at 0 h, 20 µM [10]: 100%; remaining at 1 h, 20 µM [11]: 100%; Kp at 0.5 h [12]: 0.008; concentration at 0.5 h [13]: 59 ng/g; pKa [14]: 4.5; Stability [4]: Stable
13 | COc1ccc(-c2ccc3nc(CC(=O)O)cn3n2)cc1 | 0.83 | > 100 | pKi [1]: 6.09
14 | COc1cccc(C2=NN3CC(CC(=O)O)N=C3C=C2)c1 (stereo unspecified) | > 100 | > 100 | –
15 | O=C(O)Cc1cn2ccccc2n1 | 72 | > 100 | –
16 | O=C(O)CC1CN2N=C(c3ccc(Cl)cc3)C=CC2=N1 (stereo unspecified) | 146 | > 100 | pKa [14]: 9.7

Row | Compound | Ki [1] [µM] | Ki [2] [µM] | further results
17 | N=c1ccc(-c2ccc([N+](=O)[O-])cc2)nn1CCCC(=O)O | 14 | 0.75 | IC50 [3]: 30 µM
18 | O=C(O)CC1CN2N=C(c3cccc(Cl)c3)C=CC2=N1 (stereo unspecified) | > 100 | > 100 | –
19 | O=C(O)Cc1cn2ncccc2n1 | 9.9 | > 100 | –
20 | CC(=O)OCOC(=O)Cc1cn2nc(-c3ccc(Cl)cc3)ccc2n1 | – | – | Stability [4]: Unstable
21 | N=c1ccc(-c2cccc(N)c2)nn1CCCC(=O)O | 30 | 1.1 | IC50 [3]: 30 µM
22 | O=C(O)Cc1cn2nc(-c3cccc(Cl)c3)ccc2n1 | 0.23 | > 100 | –
23 | O=C(O)Cc1cn2nc(-c3ccc(Cl)c(Cl)c3)ccc2n1 | 0.19 | > 100 | pKi [1]: 6.77
24 | O=C(O)Cc1cn2nc(-c3ccc(OCc4ccccc4)cc3)ccc2n1 | 2.2 | > 100 | –
25 | N=c1ccc(-c2cccc(Cl)c2)nn1CCCC(=O)O | 21 | 0.039 | pKi [1]: 4.66
26 | N=c1ccc(-c2cccc([N+](=O)[O-])c2)nn1CCCC(=O)O | 13 | 0.078 | IC50 [3]: 4.4 µM
27 | O=C(O)CC1CN2N=C(c3ccccc3)C=CC2=N1 (stereo unspecified) | 427 | > 100 | pKi [1]: 3.41
28 | N=c1ccc(-c2cccc(OCc3ccccc3)c2)nn1CCCC(=O)O | 4.2 | 0.87 | pKi [1]: 5.39; pKi [2]: 6.07
29 | N=c1ccc(-c2cccc(O)c2)nn1CCCC(=O)O | 16 | 0.13 | IC50 [3]: 3.9 µM
30 | O=C(O)Cc1cn2nc(-c3cccc(OCc4ccccc4)c3)ccc2n1 | 0.51 | > 100 | pKi [1]: 6.33
31 | O=C(O)CCCO [OXYBATE] | – | – | EC50 [15]: 5000 µM
